The values below come from ChEMBL document CHEMBL1914304 (J Med Chem, 2011).

Each structure is given as a SMILES string.

In series [1] the target is Voltage-dependent T-type calcium channel subunit alpha-1H (Homo sapiens) (UniProt O95180). Briefly: Inhibition of Cav3.2 at 10 uM after 5 mins by patch clamp assay. The procedure, abridged: (§1)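 Fixed-concentration screen across a panel of 12 cloned cardiac ion channels. The compound was tested at 10 µM for 5 min exposure at room temperature by automated parallel patch clamp, in two cells (n ≥ 2) per channel. Values are mean percent inhibition of channel current.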
Voltage-dependent T-type calcium channel subunit alpha-1H (Homo sapiens), sequence (O95180 whole entry): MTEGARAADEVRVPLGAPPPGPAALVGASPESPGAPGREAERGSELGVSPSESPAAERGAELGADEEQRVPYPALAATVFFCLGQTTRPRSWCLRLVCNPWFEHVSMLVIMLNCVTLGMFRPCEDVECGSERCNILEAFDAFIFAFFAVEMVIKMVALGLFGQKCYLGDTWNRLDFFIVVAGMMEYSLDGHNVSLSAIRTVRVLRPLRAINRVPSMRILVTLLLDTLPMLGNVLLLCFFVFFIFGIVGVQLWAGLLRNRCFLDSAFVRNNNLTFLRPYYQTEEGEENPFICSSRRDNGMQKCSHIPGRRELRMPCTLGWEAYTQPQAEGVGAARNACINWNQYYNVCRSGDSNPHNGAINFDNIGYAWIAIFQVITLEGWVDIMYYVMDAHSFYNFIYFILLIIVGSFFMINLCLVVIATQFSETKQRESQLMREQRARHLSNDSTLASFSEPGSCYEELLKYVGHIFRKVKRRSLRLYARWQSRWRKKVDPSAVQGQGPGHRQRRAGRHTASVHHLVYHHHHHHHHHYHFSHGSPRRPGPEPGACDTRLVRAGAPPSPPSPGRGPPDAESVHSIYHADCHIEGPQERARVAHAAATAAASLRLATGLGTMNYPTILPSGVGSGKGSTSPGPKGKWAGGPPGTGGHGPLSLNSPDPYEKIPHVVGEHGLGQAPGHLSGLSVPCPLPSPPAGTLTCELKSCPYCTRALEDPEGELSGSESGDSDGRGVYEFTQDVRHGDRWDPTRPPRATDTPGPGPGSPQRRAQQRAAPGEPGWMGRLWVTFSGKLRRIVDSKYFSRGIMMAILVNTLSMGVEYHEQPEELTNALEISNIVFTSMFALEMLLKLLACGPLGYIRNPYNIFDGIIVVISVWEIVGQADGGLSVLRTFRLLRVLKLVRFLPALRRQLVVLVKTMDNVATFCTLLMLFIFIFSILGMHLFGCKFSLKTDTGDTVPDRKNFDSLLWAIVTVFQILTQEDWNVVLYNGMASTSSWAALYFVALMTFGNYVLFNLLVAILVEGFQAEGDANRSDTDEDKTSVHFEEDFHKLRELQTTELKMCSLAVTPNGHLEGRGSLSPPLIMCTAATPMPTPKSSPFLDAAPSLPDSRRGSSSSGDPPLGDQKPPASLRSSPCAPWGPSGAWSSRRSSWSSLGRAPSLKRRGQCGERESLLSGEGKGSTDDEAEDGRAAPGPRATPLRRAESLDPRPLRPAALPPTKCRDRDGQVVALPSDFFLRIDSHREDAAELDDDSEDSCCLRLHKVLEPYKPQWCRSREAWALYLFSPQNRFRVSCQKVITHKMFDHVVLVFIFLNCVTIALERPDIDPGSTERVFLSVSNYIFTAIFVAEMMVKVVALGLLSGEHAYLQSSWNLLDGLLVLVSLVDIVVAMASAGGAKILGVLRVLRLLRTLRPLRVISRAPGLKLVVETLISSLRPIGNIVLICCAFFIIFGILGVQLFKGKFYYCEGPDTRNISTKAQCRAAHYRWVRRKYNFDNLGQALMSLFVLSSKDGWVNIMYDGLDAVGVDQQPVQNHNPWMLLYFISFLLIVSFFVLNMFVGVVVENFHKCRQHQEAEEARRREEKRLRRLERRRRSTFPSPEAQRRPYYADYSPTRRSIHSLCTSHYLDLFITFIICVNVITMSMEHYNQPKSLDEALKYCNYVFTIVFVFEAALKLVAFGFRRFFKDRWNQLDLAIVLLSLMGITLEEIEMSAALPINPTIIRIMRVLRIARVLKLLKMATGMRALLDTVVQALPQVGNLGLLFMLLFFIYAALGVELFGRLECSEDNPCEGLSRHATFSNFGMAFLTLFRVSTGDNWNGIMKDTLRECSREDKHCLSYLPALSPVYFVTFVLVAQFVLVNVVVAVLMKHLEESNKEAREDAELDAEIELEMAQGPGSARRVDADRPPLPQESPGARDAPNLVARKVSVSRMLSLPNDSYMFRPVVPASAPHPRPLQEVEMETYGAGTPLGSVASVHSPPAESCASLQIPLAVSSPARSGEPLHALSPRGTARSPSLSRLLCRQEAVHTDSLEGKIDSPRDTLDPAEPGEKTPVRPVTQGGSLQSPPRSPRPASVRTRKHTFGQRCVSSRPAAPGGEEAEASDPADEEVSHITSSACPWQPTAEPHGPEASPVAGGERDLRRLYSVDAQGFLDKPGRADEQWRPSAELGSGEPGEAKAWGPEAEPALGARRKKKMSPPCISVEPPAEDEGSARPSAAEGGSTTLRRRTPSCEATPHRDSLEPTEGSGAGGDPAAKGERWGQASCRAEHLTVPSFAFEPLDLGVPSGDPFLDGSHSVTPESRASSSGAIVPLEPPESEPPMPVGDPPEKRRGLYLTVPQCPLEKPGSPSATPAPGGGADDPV

Series [2] concerns the target T1, Potassium/sodium hyperpolarization-activated cyclic nucleotide-gated channel 2 (Homo sapiens) (UniProt Q9UL51).
T1 sequence (whole entry): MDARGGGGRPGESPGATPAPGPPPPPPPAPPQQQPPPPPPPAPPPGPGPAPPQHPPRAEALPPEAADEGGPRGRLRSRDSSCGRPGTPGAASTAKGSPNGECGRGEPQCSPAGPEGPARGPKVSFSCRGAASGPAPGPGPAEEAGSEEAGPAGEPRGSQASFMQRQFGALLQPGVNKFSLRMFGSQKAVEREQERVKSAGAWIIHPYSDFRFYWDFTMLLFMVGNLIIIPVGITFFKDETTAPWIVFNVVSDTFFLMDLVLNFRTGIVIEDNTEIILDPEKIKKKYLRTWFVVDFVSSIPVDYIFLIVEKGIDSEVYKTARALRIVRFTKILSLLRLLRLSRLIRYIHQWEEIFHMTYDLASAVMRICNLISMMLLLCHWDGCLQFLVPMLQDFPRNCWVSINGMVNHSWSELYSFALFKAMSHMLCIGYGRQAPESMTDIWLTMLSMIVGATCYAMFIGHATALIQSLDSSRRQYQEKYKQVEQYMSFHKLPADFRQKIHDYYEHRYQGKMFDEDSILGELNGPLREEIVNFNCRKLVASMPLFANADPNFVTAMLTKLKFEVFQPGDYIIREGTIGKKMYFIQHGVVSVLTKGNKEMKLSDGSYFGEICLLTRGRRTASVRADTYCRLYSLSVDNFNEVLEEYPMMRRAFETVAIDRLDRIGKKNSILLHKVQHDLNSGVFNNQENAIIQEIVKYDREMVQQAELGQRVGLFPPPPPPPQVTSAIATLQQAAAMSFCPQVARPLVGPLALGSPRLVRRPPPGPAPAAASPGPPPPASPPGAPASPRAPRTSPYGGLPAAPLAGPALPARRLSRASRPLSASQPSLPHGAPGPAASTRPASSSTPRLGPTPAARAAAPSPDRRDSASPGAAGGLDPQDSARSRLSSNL
Briefly: Inhibition of HCN2 at 10 uM after 5 mins by patch clamp assay. The method in brief: (§2)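 Cardiac ion channel panel run by a contract lab on an automated parallel patch-clamp system at room temperature. Each of 12 cardiac channels was tested with 10 µM compound for 5 min exposure, in two cells per channel (n ≥ 2). Values are reported as mean % inhibition.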
In general terms: Patch clamp records ionic current or voltage across a cell membrane.

Another series has as its target T2, Kir2.1 (Homo sapiens, UniProt P63252).
T2 sequence (P63252 whole entry): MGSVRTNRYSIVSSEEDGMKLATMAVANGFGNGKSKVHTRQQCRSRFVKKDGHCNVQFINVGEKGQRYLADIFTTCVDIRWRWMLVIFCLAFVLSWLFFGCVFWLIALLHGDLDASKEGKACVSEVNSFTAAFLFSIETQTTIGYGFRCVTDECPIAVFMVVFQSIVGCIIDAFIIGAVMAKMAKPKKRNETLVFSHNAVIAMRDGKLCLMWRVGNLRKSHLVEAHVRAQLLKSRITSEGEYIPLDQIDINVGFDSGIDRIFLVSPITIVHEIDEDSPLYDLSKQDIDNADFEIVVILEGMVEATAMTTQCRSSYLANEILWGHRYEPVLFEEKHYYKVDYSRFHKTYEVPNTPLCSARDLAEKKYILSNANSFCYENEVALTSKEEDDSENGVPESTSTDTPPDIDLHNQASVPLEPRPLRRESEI
Briefly: Inhibition of Kir2.1 at 10 uM after 5 mins by patch clamp assay. The procedure, abridged:
as §2

Series [3] concerns the target Sulfonylurea receptor 2, Kir6.2 (Homo sapiens) (UniProt Q14654+O60706). Nature of the series: Inhibition of Kir6.2/SUR2A at 10 uM after 5 mins by patch clamp assay. The procedure, abridged:
as §1

In series [4] the target is Potassium voltage-gated channel subfamily A member 5 (Homo sapiens) (UniProt P22460). Briefly: Inhibition of Kv1.5 at 10 uM after 5 mins by patch clamp assay. The method in brief:
as §2

The target in another series is T3, Kv4.3 (Homo sapiens, UniProt Q9UK17).
T3 sequence (Q9UK17 whole entry): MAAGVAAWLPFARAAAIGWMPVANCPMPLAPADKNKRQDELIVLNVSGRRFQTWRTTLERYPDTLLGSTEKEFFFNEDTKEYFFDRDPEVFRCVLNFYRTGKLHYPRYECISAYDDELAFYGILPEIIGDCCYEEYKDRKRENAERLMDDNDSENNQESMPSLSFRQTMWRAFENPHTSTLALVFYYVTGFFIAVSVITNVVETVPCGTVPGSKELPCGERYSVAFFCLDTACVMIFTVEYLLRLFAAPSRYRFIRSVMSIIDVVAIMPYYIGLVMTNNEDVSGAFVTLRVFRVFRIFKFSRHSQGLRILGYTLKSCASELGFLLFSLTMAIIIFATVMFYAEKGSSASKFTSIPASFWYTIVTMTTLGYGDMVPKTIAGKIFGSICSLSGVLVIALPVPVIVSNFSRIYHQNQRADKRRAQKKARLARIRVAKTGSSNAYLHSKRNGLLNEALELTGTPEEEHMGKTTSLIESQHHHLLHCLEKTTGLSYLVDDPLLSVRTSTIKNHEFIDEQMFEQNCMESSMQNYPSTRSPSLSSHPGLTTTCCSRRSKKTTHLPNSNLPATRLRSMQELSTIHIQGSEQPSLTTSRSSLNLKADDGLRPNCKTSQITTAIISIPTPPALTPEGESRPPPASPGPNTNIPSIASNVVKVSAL
Nature of the series: Inhibition of Kv4.3 at 10 uM after 5 mins by patch clamp assay. The method in brief: as §2

Series [5] can be described thus: Inhibition of KvLQT/minK at 10 uM after 5 mins by patch clamp assay. The method in brief: as §1

Potassium voltage-gated channel subfamily A member 5 (Homo sapiens), sequence (P22460 whole entry): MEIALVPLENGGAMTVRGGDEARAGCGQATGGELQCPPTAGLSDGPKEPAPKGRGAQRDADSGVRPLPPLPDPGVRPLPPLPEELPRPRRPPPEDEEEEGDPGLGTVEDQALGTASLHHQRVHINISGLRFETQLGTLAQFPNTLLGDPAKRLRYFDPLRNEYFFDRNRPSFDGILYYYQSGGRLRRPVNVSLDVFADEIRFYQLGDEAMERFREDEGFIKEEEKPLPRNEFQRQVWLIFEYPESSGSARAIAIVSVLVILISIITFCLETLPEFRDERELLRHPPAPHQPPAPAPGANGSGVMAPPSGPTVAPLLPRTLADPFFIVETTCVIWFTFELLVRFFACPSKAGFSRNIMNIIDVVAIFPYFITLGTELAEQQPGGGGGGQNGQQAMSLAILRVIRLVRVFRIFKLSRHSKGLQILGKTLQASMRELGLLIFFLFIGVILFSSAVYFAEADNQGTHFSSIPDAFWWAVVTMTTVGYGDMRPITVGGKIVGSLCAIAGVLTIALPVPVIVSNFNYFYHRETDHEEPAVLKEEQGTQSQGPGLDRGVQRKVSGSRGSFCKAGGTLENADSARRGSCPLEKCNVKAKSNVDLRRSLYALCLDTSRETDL

Broadly, the inhibition is the change of the read-out against control, counted positive when it falls. `CCCNCC(O)COc1ccccc1C(=O)CCc1ccccc1` (racemic) [PROPAFENONE]: the inhibition in series [1] stood at 60.2%; in series [2] it was 47.8%; in series [3], 89.6%; in series [4], 65.4%; in series [5], 33%. The inhibition at 5 min, 10 µM is 0.2% at Kir2.1 and 44.1% against Kv4.3.
